Compound activity: PubChem, several laboratories
Hits are enriched below; roughly 4.5% of the tested compounds scored in any of these assays.
MrgX1 antag – antagonists of human MrgX1 receptor, primary screen, HEK293 cells, Fluo-4 calcium flux. Mas-related G-protein coupled receptor member X1 (Homo sapiens), Q96LB2. BAM8-22 antagonism; hits give low values. B-score at 10 µM. 1.3% of 310,000 active. AID 588676, 2011;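 active means calcium-response B-score plate-corrected more than 3 library SD below zero, starting fluorescence within 5 deviations, no agonist response on first addition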;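 further: peak minus trough fluorescence over baseline after final BAM8-22 challenge near maximal dose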
Target sequence (Q96LB2 whole entry, looked up): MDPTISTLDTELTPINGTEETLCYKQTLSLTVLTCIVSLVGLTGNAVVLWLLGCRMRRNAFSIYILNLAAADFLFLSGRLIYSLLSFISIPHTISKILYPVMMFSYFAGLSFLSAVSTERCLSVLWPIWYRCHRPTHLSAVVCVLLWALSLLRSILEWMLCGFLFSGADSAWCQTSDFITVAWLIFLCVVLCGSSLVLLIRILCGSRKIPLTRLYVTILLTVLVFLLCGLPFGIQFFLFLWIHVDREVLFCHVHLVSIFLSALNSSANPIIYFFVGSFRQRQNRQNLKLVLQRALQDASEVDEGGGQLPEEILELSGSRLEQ
MrgX1 allo act – positive allosteric modulators of MrgX1, primary screen, HEK293 cells, Fluo-4 calcium flux; Mas-related G-protein coupled receptor member X1 (Homo sapiens), Q96LB2; FDSS; hits give high values; B-score at 10 µM; 0.63% of 310,000 active;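 active means plate-corrected calcium response at least 3 library SD above typical, normal starting fluorescence, not activating the receptor alone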;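 further: compound read alongside a low EC10 to EC30 dose of BAM8-22 agonist; peak minus trough fluorescence over baseline measured at the second addition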
MrgX1 ag – agonists of human MrgX1 receptor, primary screen, HEK293 cells, Fluo-4 calcium flux. 0.44% of 310,000 active. AID 588627, 2011. Fluo-4 calcium fluorescence, agonist mode; hits give high values. B-score at 10 µM;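 active means calcium response B-score plate-corrected fluorescence ratio at least 3 library SD, with starting fluorescence B-score inside 5 SD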
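Material: HEK293 cells stably expressing human MrgX1 receptor | Quantity: 15,000 cells per well | Times: Cells plated overnight, dye loaded 0.5 h 37 °C, 0.5 h room temperature | Measured by: Kinetic Fluo-4 NW fluorescence of intracellular calcium | Control set: Positive and negative controls per plate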
RGS4 block – RGS4 inhibitors, primary screen, cell-based, HEK293 M3R inducible RGS4, calcium flux; Fluo-4 calcium flux; hits give high values; triggered by carbachol at its EC20; 0.45% of 310,000 active; B-score at 10 µM; AID 463165, 2010;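 active means B-score, a plate-corrected calcium signal, over three deviations above library mean, with baseline fluorescence within five deviations of library mean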;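 further: RGS4 expression induced by doxycycline in cells with stable M3 receptor; B-score is computed from the integrated fluorescence ratio over baseline after carbachol; higher B-score means a larger calcium signal and so more RGS4 inhibition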
Target sequence (P49798 whole entry, looked up): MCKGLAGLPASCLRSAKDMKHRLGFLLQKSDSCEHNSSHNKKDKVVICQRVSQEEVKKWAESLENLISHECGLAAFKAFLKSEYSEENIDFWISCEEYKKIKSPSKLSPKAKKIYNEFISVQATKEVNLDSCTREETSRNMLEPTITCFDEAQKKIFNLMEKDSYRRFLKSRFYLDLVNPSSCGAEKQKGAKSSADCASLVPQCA
PHOSPHO1 block – PubChem AID 1565; recombinant PHOSPHO1, absorbance phosphatase assay; inhibition, % at 13.3 µM; Phosphoethanolamine/phosphocholine phosphatase (Homo sapiens), Q8TCT1; 1.1% of 290,000 active; in the data active means inhibition above about 60%
RGS4 act – RGS4 potentiators or activators, primary screen, cell-based, HEK293 M3R inducible RGS4, calcium flux; B-score at 10 µM; carbachol calcium flux Fluo4; hits give low values; AID 463111, 2010; 0.92% of 310,000 active;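 active means B-score of the integrated calcium signal more than 4 SD below the library mean, with starting fluorescence not abnormally high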;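 further: negative B-score means reduced calcium response which marks RGS4 activation or potentiation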
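Detection: kinetic calcium fluorescence imaging with Fluo4-AM dye, 2 µM / Material: HEK293 cells with stable M3R and inducible RGS4 / Schedule: recording 10 s baseline at 1 Hz, 100 s post-agonist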
MrgX1 antag conf – MrgX1 receptor antagonists, duplicate retest, confirmation, HEK293 cells, Fluo-4 calcium flux; 19% of 2,300 active; remaining BAM8-22 calcium response % of control (hits give low values), % at 10 µM; BAM8-22 calcium flux; hits give low values; shares compounds with MrgX1 antag;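 active means remaining agonist calcium response no higher than 100% minus 3 SD of agonist-only control wells, with starting fluorescence near control levels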;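 further: agonist BAM8-22 given at a near maximal EC90 to ECmax level; peak minus minimum fluorescence divided by baseline after agonist addition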
HEK293 Ca flux – nonspecific calcium signal in parental HEK293, confirmation, counter-screen for MrgX1 antagonist project, parental HEK293 cells, Fluo-4 calcium flux. 2% of 4,000 active. fluorescence ratio F(max-min)/F0 at 10 µM. Fluo-4 calcium fluorescence, FDSS. shares compounds with MrgX1 antag;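 active means duplicate-averaged calcium fluorescence ratio at least three times the standard deviation of buffer wells, a nonspecific response in parental cells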
HEK293 Ca counter – calcium response in parental HEK293 cells, primary screen, counter-screen for MrgX1 allosteric activator project, cell-based, Fluo-4 calcium flux, duplicate; shares compounds with MrgX1 antag; Fluo-4 fluorescence ratio; hits give high values; fluorescence ratio F(max-min)/F0 at 10 µM; 0.4% of 4,000 active; AID 624114, 2012;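 active means calcium fluorescence ratio, averaged over duplicates, at least 3 SD of the buffer-well ratio, meaning a nonspecific response in receptor-free cells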;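 further: untransfected parental HEK293 lacking MrgX1 used as counterscreen for MrgX1 allosteric activators; fluorescence change taken during the second addition on a kinetic imager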
HEK293 Ca cntr2 – calcium response in parental HEK293 cells, primary screen, counter-screen for MrgX1 agonist project, cell-based, Fluo-4 calcium flux, duplicate, agonist mode | shares compounds with MrgX1 antag | Fluo-4 calcium fluorescence (FDSS); hits give high values | fluorescence ratio F(max-min)/F0 at 10 µM | 8.7% of 4,000 active;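 active means calcium fluorescence ratio at least three times the spread of buffer wells, meaning a non-specific response in parental cells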
Starred values were filed as active, the others as inactive.

How did CC(C)(C)C1CCc2c(sc(NC(=O)C3CC=CCC3C(=O)O)c2C#N)C1 (stereo not drawn) do in these assays?
MrgX1 antag: inactive; MrgX1 allo act: inactive; MrgX1 ag: inactive; RGS4 block: inactive; PHOSPHO1 block: 6; RGS4 act: inactive

What do the screens show for `O=C(NC1CCCCC1)C(c1ccncc1)N(C(=O)c1csnn1)c1ccccc1F` (stereo not drawn)?
MrgX1 antag: inactive; MrgX1 allo act: inactive; MrgX1 ag: inactive; RGS4 block: inactive; PHOSPHO1 block: 32; RGS4 act: inactive

Results for O=C(COc1ccc(Br)cc1)NCCCn1ccnc1 ?
MrgX1 antag: inactive; MrgX1 allo act: inactive; MrgX1 ag: inactive; RGS4 block: inactive; PHOSPHO1 block: 11; RGS4 act: inactive

What do the screens show for `CC(C)CNC(=O)c1cccc(NC(=O)Cc2ccc(Cl)cc2)c1`?
MrgX1 antag: -5.5*; MrgX1 allo act: inactive; MrgX1 ag: inactive; RGS4 block: inactive; PHOSPHO1 block: -8; RGS4 act: inactive; MrgX1 antag conf: inactive; HEK293 Ca flux: inactive; HEK293 Ca counter: inactive; HEK293 Ca cntr2: inactive

How did CC(C)(C)OC(=O)NNC(=O)NC12CC3CC(CC(C3)C1)C2 do in these assays?
MrgX1 antag: inactive; MrgX1 allo act: inactive; MrgX1 ag: inactive; RGS4 block: inactive; PHOSPHO1 block: 52; RGS4 act: inactive

How did Cc1nn2c(NCc3ccccn3)c3c(nc2c1-c1ccccc1)CCC3 do in these assays?
MrgX1 antag: inactive; MrgX1 allo act: inactive; MrgX1 ag: inactive; RGS4 block: inactive; PHOSPHO1 block: 45; RGS4 act: inactive

What do the screens show for `Nc1nnc(COc2ccc(Br)cc2Br)s1`?
MrgX1 antag: inactive; MrgX1 allo act: inactive; MrgX1 ag: inactive; RGS4 block: inactive; PHOSPHO1 block: 3; RGS4 act: inactive

Results for CC1CCC(=C(C#N)C(=O)Nc2cccc(Cl)c2)CC1 (stereo not drawn) ?
MrgX1 antag: inactive; MrgX1 allo act: inactive; MrgX1 ag: inactive; RGS4 block: inactive; PHOSPHO1 block: 25; RGS4 act: inactive

How did Brc1ccc2nc(-c3c[nH]c4ccccc34)cn2c1 do in these assays?
MrgX1 antag: -5.4*; MrgX1 allo act: inactive; MrgX1 ag: inactive; RGS4 block: inactive; PHOSPHO1 block: 11; RGS4 act: inactive; MrgX1 antag conf: inactive; HEK293 Ca flux: inactive; HEK293 Ca counter: inactive; HEK293 Ca cntr2: inactive

How did COC(=O)C(Cc1ccccc1)NC(=O)c1cc(=O)[nH]c2ccccc12 (stereo not drawn) do in these assays?
MrgX1 antag: -4.7*; MrgX1 allo act: inactive; MrgX1 ag: inactive; RGS4 block: inactive; PHOSPHO1 block: -3; RGS4 act: inactive; MrgX1 antag conf: inactive; HEK293 Ca flux: inactive; HEK293 Ca counter: inactive; HEK293 Ca cntr2: inactive

What do the screens show for `CCc1nnc(NC(=O)CSc2ncnc3c2cnn3-c2ccc(OC)cc2)s1`?
MrgX1 antag: inactive; MrgX1 allo act: inactive; MrgX1 ag: inactive; RGS4 block: inactive; PHOSPHO1 block: 38; RGS4 act: inactive

Results for COC(=O)C(NNc1ccccc1)(NC(=O)c1ccccc1F)C(F)(F)F (stereo not drawn) ?
MrgX1 antag: inactive; MrgX1 allo act: inactive; MrgX1 ag: inactive; RGS4 block: inactive; PHOSPHO1 block: -63; RGS4 act: inactive

Results for COc1ccc(-c2c(C#N)c(N)nc3c2c(=O)n(C)c(=O)n3C)cc1Cl ?
MrgX1 antag: -8.3*; MrgX1 allo act: inactive; MrgX1 ag: inactive; RGS4 block: inactive; RGS4 act: inactive; MrgX1 antag conf: inactive; HEK293 Ca flux: inactive; HEK293 Ca counter: inactive; HEK293 Ca cntr2: inactive

Results for Cc1nnc(SCC(=O)Nc2cc(-c3cc(C)c(C)cc3C)nn2-c2ccccc2)s1 ?
MrgX1 antag: inactive; MrgX1 allo act: inactive; MrgX1 ag: inactive; RGS4 block: inactive; PHOSPHO1 block: -16; RGS4 act: inactive

What do the screens show for `CSCCC(C(=O)OCC(=O)c1ccc(C)c(C)c1)N1C(=O)c2cc(Cl)c(Cl)cc2C1=O` (stereo not drawn)?
MrgX1 antag: -5.2*; MrgX1 allo act: inactive; MrgX1 ag: inactive; RGS4 block: inactive; PHOSPHO1 block: 8; RGS4 act: inactive; MrgX1 antag conf: inactive; HEK293 Ca flux: inactive; HEK293 Ca counter: inactive; HEK293 Ca cntr2: inactive

How did Cc1ccc(C(=O)C2=C(O)C(=O)N(Cc3cccnc3)C2c2ccc(Br)cc2)o1 (stereo not drawn) do in these assays?
MrgX1 antag: -11*; MrgX1 allo act: inactive; MrgX1 ag: inactive; RGS4 block: inactive; PHOSPHO1 block: 28; RGS4 act: inactive; MrgX1 antag conf: inactive; HEK293 Ca flux: inactive; HEK293 Ca counter: inactive; HEK293 Ca cntr2: inactive

Results for Cc1nn2c(NCCN3CCOCC3)c3c(nc2c1-c1ccccc1)CCCC3 ?
MrgX1 antag: -5.9*; MrgX1 allo act: inactive; MrgX1 ag: inactive; RGS4 block: inactive; PHOSPHO1 block: 30; RGS4 act: inactive; MrgX1 antag conf: inactive; HEK293 Ca flux: inactive; HEK293 Ca counter: inactive; HEK293 Ca cntr2: inactive
